Measurements published in ChEMBL document CHEMBL2169836 (J Med Chem, 2012).
pIC50: −log10 of the molar value. Calls of active or inactive are those of the source. No cut-off for these calls is given here.

Legend:
[1] = target: Voltage-gated inwardly rectifying potassium channel KCNH2 (Homo sapiens, UniProt Q12809); assay: Inhibition of human ERG expressed in HEK 293 cells by PatchXpress assay; assay type: cell-based, HEK293
[2] = Permeability of the compound by PAMPA; assay type: ADME; conditions: read-out: permeability
Method in brief: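 Donor buffers were set to pH 5.0, 6.2 and 7.4 with NaOH, and ASB7.4 buffer was used as acceptor. Filters (0.45 pore, 125 μm thick) were lipid-coated. A 10 mM DMSO stock was diluted to 41.7 μM in donor buffer. The sandwich was incubated 4 h without stirring. Reference, donor and acceptor concentrations were read in duplicate by UV plate reader, and ratings were assigned from permeation velocity.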

[3] = Metabolic stability in human liver microsomes at 1 uM up to 60 mins by LC/MS/MS analysis relative to hepatic blood flow; assay type: ADME, Microsome; conditions: read-out: Stability
[4] = Metabolic stability in rat liver microsomes at 1 uM up to 60 mins by LC/MS/MS analysis relative to hepatic blood flow; assay type: ADME, Microsome; conditions: read-out: Stability
Cytochrome P450 3A4 = Cytochrome P450 3A4 (Homo sapiens, UniProt P08684); assay: Inhibition of CYP3A4 in human liver microsomes using 7-benzyloxy-4-(trifluoromethyl)-coumarin as substrate after 30 mins by LC/MS/MS analysis; assay type: ADME, Microsome
Cytochrome P450 2D6 = Cytochrome P450 2D6 (Homo sapiens, UniProt P10635); assay: Inhibition of CYP2D6 in human liver microsomes using 3-[2-(N,N-diethyl-N-methylamino)ethyl]-7- methoxy-4-methylcoumarin as substrate after 45 mins by LC/MS/MS analysis; assay type: ADME, Microsome
Cytochrome P450 2C9 = Cytochrome P450 2C9 (Homo sapiens, UniProt P11712); assay: Inhibition of CYP2C9 in human liver microsomes using 7-methoxy-4-(trifluoromethyl)-coumarin as substrate after 45 mins by LC/MS/MS analysis; assay type: ADME, Microsome
Cytochrome P450 2C19 = Cytochrome P450 2C19 (Homo sapiens, UniProt P33261); assay: Inhibition of CYP2C19 in human liver microsomes using 7-ethoxy-3-cyanocoumarin as substrate after 45 mins by LC/MS/MS analysis; assay type: ADME, Microsome
[5] = target: T1, Sodium/hydrogen exchanger 1 (Homo sapiens, UniProt P19634); assay: Inhibition of NHE1 in human HT-29 cells assessed as intracellular pH change after 30 mins; assay type: cell-based
[6] = Volume of distribution at steady state in jugular and femoral vein precannulated Sprague-Dawley rat at 1 mg/kg, iv by LC/MS/MS analysis; assay type: ADME, organism-based; design: dose 1 mg/kg, route intravenous; conditions: in vivo, read-out: Vdss
[7] = Mean resident time in jugular and femoral vein precannulated Sprague-Dawley rat at 1 mg/kg, iv by LC/MS/MS analysis; assay type: ADME, organism-based; design: dose 1 mg/kg, route intravenous; conditions: in vivo
Rattus norvegicus = assay: Clearance in jugular and femoral vein precannulated Sprague-Dawley rat at 1 mg/kg, iv by LC/MS/MS analysis relative to hepatic blood flow; assay type: ADME, organism-based, Liver; design: dose 1 mg/kg, route intravenous; conditions: in vivo
[8] = target: T1, Sodium/hydrogen exchanger 1; assay: Inhibition of NHE1 in human HT-29 cells assessed as intracellular pH change after 30 mins in presence of plasma protein; assay type: cell-based
[9] = Oral bioavailability in overnight fasted Beagle dog at 5 mg/kg; assay type: ADME, organism-based, Canis lupus familiaris; conditions: in vivo
[10] = Mean resident time in overnight fasted Beagle dog at 1 mg/kg, iv; assay type: ADME, organism-based, Canis lupus familiaris; design: dose 1 mg/kg, route intravenous; conditions: in vivo
Canis familiaris = assay: Clearance in overnight fasted Beagle dog at 1 mg/kg, iv relative to hepatic blood flow; assay type: ADME, organism-based, Canis lupus familiaris, Liver; design: dose 1 mg/kg, route intravenous; conditions: in vivo
[11] = Oral bioavailability in jugular and femoral vein precannulated Sprague-Dawley rat plasma at 5 mg/kg by LC/MS/MS analysis; assay type: ADME, organism-based
Caco-2 = assay: Efflux ratio of permeability from […] side in human Caco2 cells at 10 uM up to 150 mins; assay type: ADME, cell-based; conditions: caco-2, 2.5 h

T1 sequence (P19634 whole entry): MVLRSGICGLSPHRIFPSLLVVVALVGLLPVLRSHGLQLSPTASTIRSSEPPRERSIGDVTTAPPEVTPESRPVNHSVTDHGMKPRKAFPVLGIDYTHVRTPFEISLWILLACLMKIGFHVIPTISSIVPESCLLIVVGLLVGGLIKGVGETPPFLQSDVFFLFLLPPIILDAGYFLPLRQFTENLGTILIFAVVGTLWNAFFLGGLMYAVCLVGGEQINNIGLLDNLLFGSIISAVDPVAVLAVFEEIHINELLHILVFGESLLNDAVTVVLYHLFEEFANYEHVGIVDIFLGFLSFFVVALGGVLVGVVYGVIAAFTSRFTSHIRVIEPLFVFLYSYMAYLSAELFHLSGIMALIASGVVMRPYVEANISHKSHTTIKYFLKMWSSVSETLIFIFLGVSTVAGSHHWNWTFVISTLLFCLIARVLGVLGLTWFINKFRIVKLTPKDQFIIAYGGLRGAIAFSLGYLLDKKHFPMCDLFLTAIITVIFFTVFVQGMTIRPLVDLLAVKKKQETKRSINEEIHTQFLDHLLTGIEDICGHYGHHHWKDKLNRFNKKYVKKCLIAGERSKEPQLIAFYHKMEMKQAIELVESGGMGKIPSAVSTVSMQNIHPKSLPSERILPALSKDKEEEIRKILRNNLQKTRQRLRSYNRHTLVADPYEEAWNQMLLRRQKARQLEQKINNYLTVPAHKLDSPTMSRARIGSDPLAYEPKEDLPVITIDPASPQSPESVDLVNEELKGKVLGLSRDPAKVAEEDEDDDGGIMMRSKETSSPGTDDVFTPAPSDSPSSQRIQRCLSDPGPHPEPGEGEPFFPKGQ
Chain of Voltage-gated inwardly rectifying potassium channel KCNH2 (Q12809 whole entry): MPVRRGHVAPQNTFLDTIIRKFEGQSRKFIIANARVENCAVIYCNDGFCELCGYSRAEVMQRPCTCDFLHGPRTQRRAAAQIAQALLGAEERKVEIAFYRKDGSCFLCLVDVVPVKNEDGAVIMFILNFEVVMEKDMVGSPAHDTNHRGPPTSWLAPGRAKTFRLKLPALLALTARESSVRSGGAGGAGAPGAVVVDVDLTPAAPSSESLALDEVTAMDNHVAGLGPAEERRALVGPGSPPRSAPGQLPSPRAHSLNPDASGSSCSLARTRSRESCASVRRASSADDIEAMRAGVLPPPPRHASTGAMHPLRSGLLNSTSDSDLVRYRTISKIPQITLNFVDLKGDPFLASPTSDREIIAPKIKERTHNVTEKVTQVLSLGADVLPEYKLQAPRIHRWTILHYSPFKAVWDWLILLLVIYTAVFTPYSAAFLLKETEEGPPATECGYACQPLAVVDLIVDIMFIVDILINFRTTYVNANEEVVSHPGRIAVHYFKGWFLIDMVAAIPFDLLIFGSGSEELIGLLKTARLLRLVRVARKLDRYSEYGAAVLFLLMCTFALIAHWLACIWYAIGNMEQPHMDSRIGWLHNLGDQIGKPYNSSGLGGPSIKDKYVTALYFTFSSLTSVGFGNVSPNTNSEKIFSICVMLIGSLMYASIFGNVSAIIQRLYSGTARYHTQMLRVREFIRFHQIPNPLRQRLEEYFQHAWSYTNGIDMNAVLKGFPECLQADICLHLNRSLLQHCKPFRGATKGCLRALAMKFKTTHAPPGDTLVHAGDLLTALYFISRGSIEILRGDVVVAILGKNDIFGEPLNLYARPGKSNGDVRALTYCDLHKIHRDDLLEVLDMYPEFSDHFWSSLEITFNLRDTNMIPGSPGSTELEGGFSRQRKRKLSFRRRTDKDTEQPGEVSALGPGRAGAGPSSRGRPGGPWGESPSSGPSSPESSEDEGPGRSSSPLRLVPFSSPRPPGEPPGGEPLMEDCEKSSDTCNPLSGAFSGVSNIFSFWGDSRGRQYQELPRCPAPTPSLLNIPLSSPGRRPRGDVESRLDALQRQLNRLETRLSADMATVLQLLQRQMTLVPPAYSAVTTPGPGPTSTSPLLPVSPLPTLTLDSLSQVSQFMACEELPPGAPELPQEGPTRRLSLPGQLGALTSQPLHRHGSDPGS
Chain of Cytochrome P450 2C19 (P33261 whole entry): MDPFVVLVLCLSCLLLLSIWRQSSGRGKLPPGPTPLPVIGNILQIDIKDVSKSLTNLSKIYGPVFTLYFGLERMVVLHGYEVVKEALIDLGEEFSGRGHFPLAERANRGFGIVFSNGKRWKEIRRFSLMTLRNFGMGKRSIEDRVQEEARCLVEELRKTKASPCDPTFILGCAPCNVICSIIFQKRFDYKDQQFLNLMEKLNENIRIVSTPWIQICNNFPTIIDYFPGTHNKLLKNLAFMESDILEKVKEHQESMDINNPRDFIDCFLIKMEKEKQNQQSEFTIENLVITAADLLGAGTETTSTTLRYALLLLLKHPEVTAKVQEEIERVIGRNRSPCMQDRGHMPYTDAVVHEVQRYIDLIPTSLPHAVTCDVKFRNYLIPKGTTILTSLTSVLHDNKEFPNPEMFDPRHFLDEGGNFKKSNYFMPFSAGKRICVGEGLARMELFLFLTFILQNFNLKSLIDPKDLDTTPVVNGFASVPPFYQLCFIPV
Chain of Cytochrome P450 2D6 (P10635 whole entry): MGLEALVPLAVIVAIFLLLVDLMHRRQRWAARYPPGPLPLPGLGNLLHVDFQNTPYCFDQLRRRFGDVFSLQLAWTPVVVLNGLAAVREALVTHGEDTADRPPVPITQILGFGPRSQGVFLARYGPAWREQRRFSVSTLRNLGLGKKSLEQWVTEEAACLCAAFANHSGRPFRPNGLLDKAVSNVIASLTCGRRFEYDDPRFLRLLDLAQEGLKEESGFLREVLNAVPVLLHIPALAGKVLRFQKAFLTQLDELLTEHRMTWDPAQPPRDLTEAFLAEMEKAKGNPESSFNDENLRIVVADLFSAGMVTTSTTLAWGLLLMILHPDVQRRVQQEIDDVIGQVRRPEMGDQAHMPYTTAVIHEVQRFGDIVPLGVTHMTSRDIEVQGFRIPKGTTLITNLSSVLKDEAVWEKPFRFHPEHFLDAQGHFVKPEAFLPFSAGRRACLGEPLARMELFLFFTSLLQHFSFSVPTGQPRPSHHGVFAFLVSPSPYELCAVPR
Chain of Cytochrome P450 3A4 (P08684 whole entry): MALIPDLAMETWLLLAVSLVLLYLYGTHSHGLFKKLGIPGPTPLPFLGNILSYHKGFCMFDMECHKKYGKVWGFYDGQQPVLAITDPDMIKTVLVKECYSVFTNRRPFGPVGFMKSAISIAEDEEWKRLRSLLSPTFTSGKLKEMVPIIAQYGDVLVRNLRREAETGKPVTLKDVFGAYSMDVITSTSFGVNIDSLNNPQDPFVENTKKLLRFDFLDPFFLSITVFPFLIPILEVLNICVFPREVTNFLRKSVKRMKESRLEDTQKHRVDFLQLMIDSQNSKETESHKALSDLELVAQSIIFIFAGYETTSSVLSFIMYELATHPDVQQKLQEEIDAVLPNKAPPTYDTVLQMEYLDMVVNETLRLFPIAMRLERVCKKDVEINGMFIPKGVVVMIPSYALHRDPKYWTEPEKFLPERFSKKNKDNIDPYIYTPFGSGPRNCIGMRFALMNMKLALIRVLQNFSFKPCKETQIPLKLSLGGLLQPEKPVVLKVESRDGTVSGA
Chain of Cytochrome P450 2C9 (P11712 whole entry): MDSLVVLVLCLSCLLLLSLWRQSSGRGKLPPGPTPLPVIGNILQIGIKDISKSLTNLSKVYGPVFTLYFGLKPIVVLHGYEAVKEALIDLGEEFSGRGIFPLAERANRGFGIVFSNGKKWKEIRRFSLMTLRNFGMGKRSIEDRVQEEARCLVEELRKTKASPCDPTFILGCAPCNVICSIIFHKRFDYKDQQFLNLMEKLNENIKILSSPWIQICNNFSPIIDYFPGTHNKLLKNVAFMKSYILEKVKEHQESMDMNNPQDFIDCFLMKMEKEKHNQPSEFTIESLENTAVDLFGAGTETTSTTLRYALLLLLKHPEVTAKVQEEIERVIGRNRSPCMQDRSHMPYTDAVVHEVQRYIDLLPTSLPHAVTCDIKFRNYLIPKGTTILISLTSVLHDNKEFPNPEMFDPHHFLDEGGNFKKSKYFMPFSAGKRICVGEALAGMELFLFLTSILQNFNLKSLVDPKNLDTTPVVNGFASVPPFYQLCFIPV

Papp [2] [×10⁻⁶ cm/s] | hepatic extraction ratio at 1 h, 1 µM [3] | hepatic extraction ratio at 1 h, 1 µM [4] | pIC50 (Cytochrome P450 3A4) | pIC50 (Cytochrome P450 2D6) | pIC50 (Cytochrome P450 2C9) | pIC50 (Cytochrome P450 2C19) | pIC50 [5] | Vd [6] [L/kg] | MRT [7] [h] | CL (Rattus norvegicus) [%] | inhibition [8] | bioavailability [9] [%] | MRT [10] [h] | CL (Canis familiaris) [%] | bioavailability [11] [%] | Ratio (Caco-2) | Structure (SMILES) | pIC50 [1]
≥ 2 | 0.06 | 0.36 | < 4.52 | < 4.52 | 4.60 | 5.10 | 8.00 | 1.3 | 1.4 | 21 | – | – | – | – | – | – | COCC(=O)N1CCC(c2ccc(C(=O)NC(=N)N)cc2C(F)(F)F)CC1 | < 4.52
– | – | – | – | – | – | – | 7.82 | 0.95 | 0.3 | 54 | – | – | – | – | 1 | 14 | CCC(=O)N1CCC(c2cc(C)c(C(=O)NC(=N)N)cc2S(C)(=O)=O)CC1 | –

Continued, molecule first:

Structure (SMILES) | Papp [2] [×10⁻⁶ cm/s] | hepatic extraction ratio at 1 h, 1 µM [3] | hepatic extraction ratio at 1 h, 1 µM [4] | pIC50 (Cytochrome P450 3A4) | pIC50 (Cytochrome P450 2D6) | pIC50 (Cytochrome P450 2C9) | pIC50 (Cytochrome P450 2C19) | pIC50 [5] | Vd [6] [L/kg] | MRT [7] [h] | CL (Rattus norvegicus) [%] | inhibition [8] | bioavailability [9] [%] | MRT [10] [h] | CL (Canis familiaris) [%] | bioavailability [11] [%] | Ratio (Caco-2) | pIC50 [1]
N=C(N)NC(=O)c1ccc(N2CCC(NC(=O)c3ccc[nH]3)CC2)c(C(F)(F)F)c1 | – | – | – | – | – | – | – | 7.39 | – | – | – | Active | – | – | – | – | – | –
N=C(N)NC(=O)c1ccc(N2CCC(NC(=O)c3ccc[nH]3)C2)c(C(F)(F)F)c1 (racemic) | – | – | – | – | – | – | – | 7.44 | – | – | – | Active | – | – | – | – | – | –
N#Cc1cccc(C(=O)N2CCC(c3ccc(C(=O)NC(=N)N)cc3C(F)(F)F)CC2)c1 | ≥ 2 | < 0.11 | < 0.056 | 4.66 | < 4.52 | 4.72 | 5.15 | 7.46 | 4.9 | 3.3 | 16 | – | 36 | 17 | 18 | 72 | – | < 4.52
